Source: PubChem BioAssay
Shown are actives, neighbours in structure and some others; about 1.5% of the full set was active somewhere.
PG9 Ab binder = binders of HIV-1 gp120 antibody PG9, primary screen, biochemical, TR-FRET; TR-FRET gp120-PG9 antibody binding; inhibition, % at 6.7 µM; 360,000 compounds, 0.43% hits; AID 624416, 2012; in the data active = inhibition above about 8.5%
NR1D1 modulator = modulators of Rev-erb alpha DNA binding, primary screen, biochemical, FITC-DNA, fluorescence polarization, uHTS | 370,000 compounds, 0.79% hits | activity, % at 10 µM | Nuclear receptor subfamily 1 group D member 1 (Homo sapiens), P20393 | Rev-erbα–FITC-DNA binding, 90 min;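 active = activity above about 14%, limit read from the data; passing the limit was not always enough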
Target sequence (P20393 whole entry, looked up): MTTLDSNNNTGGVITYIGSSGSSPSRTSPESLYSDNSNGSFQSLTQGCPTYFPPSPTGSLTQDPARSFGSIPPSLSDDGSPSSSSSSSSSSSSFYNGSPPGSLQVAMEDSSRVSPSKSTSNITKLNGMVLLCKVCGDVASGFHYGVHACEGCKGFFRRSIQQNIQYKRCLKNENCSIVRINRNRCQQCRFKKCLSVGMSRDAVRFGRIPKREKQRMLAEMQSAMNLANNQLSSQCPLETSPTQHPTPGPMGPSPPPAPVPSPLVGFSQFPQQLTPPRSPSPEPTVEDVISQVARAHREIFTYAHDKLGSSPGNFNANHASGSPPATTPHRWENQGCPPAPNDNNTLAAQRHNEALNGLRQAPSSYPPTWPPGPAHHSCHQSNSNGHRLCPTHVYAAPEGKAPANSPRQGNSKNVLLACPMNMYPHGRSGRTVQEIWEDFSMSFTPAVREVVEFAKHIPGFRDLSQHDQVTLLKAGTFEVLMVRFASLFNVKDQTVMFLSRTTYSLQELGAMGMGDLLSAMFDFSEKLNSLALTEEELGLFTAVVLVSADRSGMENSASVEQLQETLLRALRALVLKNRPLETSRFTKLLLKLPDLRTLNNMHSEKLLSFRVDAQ
NR2E3 ag-1 = NR2E3 agonists in two-hybrid cells, primary screen, cell-based, luminescence, CHO-S, Gal4-NCOR/VP16-NR2E3 | AID 602229, 2012 | 360,000 compounds, 0.35% hits | luciferase | Photoreceptor-specific nuclear receptor (Homo sapiens), Q9Y5X4 | inhibition of corepressor binding, % at 3.98 µM;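 active = inhibition above the mean of all tested compounds plus 3 SD, cut at about 70% in these data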;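 note: higher means lower luciferase signal from less NR2E3 corepressor binding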
NR2E3 ag-2 = inhibitors of NR2E3-RetCOR corepressor binding, primary screen, NR2E3 agonist project, biochemical, TR-FRET, GST-NR2E3, biotin-RetCOR; 1536-well; inhibition of corepressor binding, % at 4.78 µM; Photoreceptor-specific nuclear receptor (Homo sapiens), Q9Y5X4; 320,000 compounds, 0.12% hits; AID 2300, 2010;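 active = percent inhibition above the cutoff of mean plus 3 SD of all tested compounds, set per screening campaign, cut at about 20% in these data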
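Test system – NR2E3–RetCOR corepressor complex · Quantity – NR2E3 fusion 1.35 nM · Buffer or medium – Tris pH 7.5 · Incubation – Compound–protein incubation for 5 h at 4 °C · Technique – TR-FRET, Eu(K)-anti-GST donor, streptavidin-D2 acceptor, ex 340, em 617/671 nm · Evaluation – percent inhibition of 671/617 nm emission ratio versus biotin and DMSO controls · Plate – 1536-well format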
NR1D1 mod conf = modulators of Rev-erb alpha DNA binding, confirmation, biochemical, FITC-DNA, fluorescence polarization, single point | 3,000 compounds, 61% hits | 90 min | activation, % at 25 µM | shares compounds with NR1D1 modulator;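 active = activation at or above a set limit, or at least 3 SD above the negative control mean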
RORg counter = modulation of RORgamma DNA binding, dose response, counter-screen for Rev-erb alpha modulator project, biochemical, fluorescence polarization, FITC-DNA; IC50, µM; shares compounds with NR1D1 modulator; 910 compounds, 8% hits; AID 1259320, 2017; purified RORgamma protein-FITC-DNA binding;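 active = Compounds whose fitted half-maximal concentration for disrupting protein-DNA binding is below 10 micromolar; the record names Rev-erb in its text, so the target is in doubt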
Large screens that a line does not name were inactive (follow-up assays come after a bar, where shown).

Cc1nc(SCC(=O)N(C)c2ccccc2)[nH]c(=O)c1C	none (no result: PG9 Ab binder, NR2E3 ag-1, NR2E3 ag-2)
CCC(=O)N1CCN(c2ccc(NC(=O)c3cc4ccccc4o3)cc2Cl)CC1	none
O=c1[nH]c(=O)n(CCc2ccc(F)cc2)c(O)c1C=NCc1ccc2c(c1)OCO2	NR1D1 modulator 21.0 | NR1D1 mod conf 26.3
CCc1nc2oc3ccc(C)cc3c(=O)c2cc1C(=O)OC	NR1D1 modulator 30 (no result: NR2E3 ag-2) | NR1D1 mod conf 27
O=c1cc(-c2ccccc2Cl)oc2c(NS(=O)(=O)c3cccs3)ccc(O)c12	NR1D1 modulator 27 | NR1D1 mod conf 33 | RORg counter inactive
C[N+]1(C)[C@H]2CC[C@H]1CC(OC(=O)C(O)c1ccccc1)C2 (stereo not given in full)	none (no result: PG9 Ab binder, NR2E3 ag-1, NR2E3 ag-2)
O=c1[nH]c(=S)c2[nH]c(=S)n(-c3ccccc3)c2[nH]1	NR1D1 modulator 15 (no result: NR2E3 ag-2) | NR1D1 mod conf inactive
O=c1cc(N2CCN(c3cccc(C(F)(F)F)c3)CC2)[nH]c(=O)n1-c1ccccc1	none (no result: PG9 Ab binder, NR2E3 ag-1, NR2E3 ag-2)
COC(=O)C1CN(Cc2cn(Cc3ccc(Cl)cc3)nn2)CCS(=O)(=O)N1Cc1ccccc1 (stereo not given)	none (no result: PG9 Ab binder, NR2E3 ag-1, NR2E3 ag-2)
CC(COc1cccc(F)c1)CN1CCC(C(O)(c2ccccc2)c2ccccc2)CC1 (stereo not given)	none (no result: PG9 Ab binder, NR2E3 ag-1, NR2E3 ag-2)
O=C(Nc1nc2ncccn2c1-c1ccc(C(F)(F)F)cc1)c1ccccc1	none (no result: PG9 Ab binder, NR2E3 ag-1, NR2E3 ag-2)
Cc1cc(=O)oc2cc(OCC3CC(c4ccc(Cl)cc4)=NO3)ccc12 (stereo not given)	NR1D1 modulator 80 | NR1D1 mod conf 72 | RORg counter inactive
O=C(CCCl)NC1CCCCN(Cc2ccc(OC(F)(F)F)cc2)C1=O (stereo not given)	none (no result: PG9 Ab binder, NR2E3 ag-1, NR2E3 ag-2)
CCC(NC(=O)c1ccc2c(c1)c(C)c(C)n2Cc1ccc(Cl)cc1)c1ccccc1 (stereo not given)	none (no result: PG9 Ab binder, NR2E3 ag-1, NR2E3 ag-2)
CC(C)Cn1c(N)c(C(=O)COC(=O)c2ccc3c(c2)OCCO3)c(=O)n(C)c1=O	none
CCCc1nc(SCC(=O)NC2CC2)c2c(C)c(C)sc2n1	NR1D1 modulator 22 | NR1D1 mod conf inactive
Cc1ccc(-n2nc3ccc(NC(=O)c4cccc([N+](=O)[O-])c4C)cc3n2)cc1	NR1D1 modulator 26 | NR1D1 mod conf inactive
Cc1cccc(N2CCN(c3ccc4cc(S(=O)(=O)N5CCCCC5)ccc4n3)CC2)c1C	NR1D1 modulator 101 | NR1D1 mod conf 50 | RORg counter inactive
Cc1ccc(-n2c(COc3ccccc3)nnc2SCC(=O)Nc2ccccc2-c2ccccc2)cc1	none (no result: PG9 Ab binder, NR2E3 ag-1, NR2E3 ag-2)
Cc1ccc2nsnc2c1S(=O)(=O)N(Cc1ccco1)Cc1cc2cccc(C)c2[nH]c1=O	NR1D1 modulator 26 (no result: PG9 Ab binder) | NR1D1 mod conf inactive
CCCN1C(=O)c2cccc3c(N4CCCCC4)ccc(c23)C1=O	NR1D1 modulator 96.0 | NR1D1 mod conf 96.8 | RORg counter inactive
COC(=O)[C@]12C[C@H](CC(=O)NCc3cccc4ccccc34)C(=O)N(Cc3ccco3)C1=C[C@H](C1CCCC1)O[C@@H]2C	none (no result: PG9 Ab binder, NR2E3 ag-1, NR2E3 ag-2)
CCOc1ccc(NC(=O)c2cn(-c3ccc(OCC)cc3)c(=O)c3cc(OC)c(OC)cc23)cc1	none
O=C(Cc1ccccc1)NC1CCCCN(Cc2ccc(Cl)cc2)C1=O (stereo not given)	none (no result: PG9 Ab binder, NR2E3 ag-1, NR2E3 ag-2)
CCCCCCOC(=O)C1=C(C)NC(=O)NC1c1ccc2c(c1)OCO2 (stereo not given)	NR1D1 modulator 17 | NR1D1 mod conf inactive
CC1=C(C(=O)OC2CCCCC2)C(c2ccccc2Br)NC(=O)N1 (stereo not given)	NR1D1 modulator 15.1 | NR1D1 mod conf inactive
CN(C)c1cc(-c2ccc(Cl)c(Cl)c2)oc(=O)c1Cl	NR1D1 modulator 36 | NR1D1 mod conf inactive
COC(=O)Cn1c(=NC(=O)c2nc3ccccc3s2)sc2cc(S(N)(=O)=O)ccc21	NR1D1 modulator 39 | NR1D1 mod conf 23
OC(c1ccccc1)(c1ccccc1)C1CCN(CCCNc2ccc(Cl)cc2Cl)CC1	none (no result: PG9 Ab binder, NR2E3 ag-1, NR2E3 ag-2)
N#Cc1c(NC(=O)CSc2nc3c(c(C(F)(F)F)n2)CCc2ccccc2-3)sc2c1CCCC2	NR1D1 modulator 40 | NR1D1 mod conf 23
O=C(CSc1nc(-c2ccco2)cc(C(F)(F)F)n1)NC1CCCCCCC1	NR1D1 modulator 25.1 | NR1D1 mod conf inactive
CCCOc1cccc(C2C(C(=O)c3ccco3)=C(O)C(=O)N2CCN(CC)CC)c1 (stereo not given)	none
Cc1ccc(OCc2cc(C(=O)NC(C)Cc3cccnc3)no2)cc1C (stereo not given)	none
C[C@@H]1COc2cc(Br)ccc2S(=O)(=O)N1Cc1cn(CCC2OCCCO2)nn1	none (no result: PG9 Ab binder, NR2E3 ag-1, NR2E3 ag-2)
Cc1ccccc1NC(=O)COC(=O)c1ccc2c(c1)OCCO2	none (no result: NR2E3 ag-2)
N#CCSc1nc(-c2ccccc2)c2cc(Cl)ccc2n1	NR1D1 modulator 21 | NR1D1 mod conf inactive
Cc1ccc(-c2csc3nc[nH]c(=S)c23)cc1C	NR1D1 modulator 24.4 | NR1D1 mod conf 31.6 | RORg counter inactive
CSc1nc(-c2ccc(C)cc2)nc(N)c1C#N	NR1D1 modulator 31 | NR1D1 mod conf inactive
Cc1sc(NC(=O)Cc2ccc3c(c2)OCO3)nc1-c1ccc2c(c1)CCN2C(=O)c1ccccc1F	NR1D1 modulator 44.6 | NR1D1 mod conf 53.5
COc1ccc(-c2ccc(-c3noc(-c4ccc(OC)c(OC)c4)n3)c(OC)n2)cc1	none (no result: NR2E3 ag-1, NR2E3 ag-2)
C[C@H]1[C@@H](OC(=O)Nc2ccc(C#N)cc2)CC[C@@]23CCCN2C(=O)CCC[C@@H]13	none (no result: PG9 Ab binder, NR2E3 ag-1, NR2E3 ag-2)
COC(=O)c1cc(NC(=O)c2ccccc2)c(=O)oc1/C=C/Nc1ccc(Oc2ccccc2)cc1	NR1D1 modulator 33 (no result: NR2E3 ag-2) | NR1D1 mod conf inactive
O=C(Nc1nnc(-c2ccc3c(c2)OCCO3)o1)c1ccc(Cc2ccccc2)cc1	NR1D1 modulator 31 | NR1D1 mod conf inactive
COC(=O)c1c(NC(=O)CN2C(=O)NC3(CCC(C(C)(C)C)CC3)C2=O)sc2c1CCCCC2 (stereo not given)	none
CCC(=O)N=c1sc2c(OC)ccc(OC)c2n1C	NR1D1 modulator 46.9 | NR1D1 mod conf 29.7 | RORg counter inactive
CC1C/C(=C/c2ccccn2)C(=O)/C(=C/c2ccccn2)C1 (stereo not given)	none (no result: PG9 Ab binder, NR1D1 modulator)
Nc1nc(-c2ccccc2)c(N=Nc2ccccc2Cl)s1	NR1D1 modulator 29.8 | NR1D1 mod conf 26.8
Cc1ccc(OCCN2CCC2(C)C(=O)NCc2cccc3ccccc23)cc1 (stereo not given)	none (no result: NR2E3 ag-2)
O=C(COC(=O)c1ccc2ccccc2c1O)Nc1ccccc1	NR1D1 modulator 59 (no result: NR2E3 ag-2) | NR1D1 mod conf 28
N#Cc1c(N)nc(SCc2ccccn2)c(C#N)c1-c1cccs1	none
COc1cc(C(=O)Nc2nc(-c3cc(C)ccc3C)c(C)s2)ccc1OCC(=O)Nc1ccc(F)cc1	NR1D1 modulator 71 | NR1D1 mod conf 49 | RORg counter inactive
COc1ccc(OC)c2c1sc(=NC(=O)C1COc3ccccc3O1)n2C (stereo not given)	NR1D1 modulator 29.0 | NR1D1 mod conf 20.5
